# Screens (PubChem BioAssay)
# RanGTP-Imp inh: disruptors of Ran-importin-beta complex formation – biochemical, FRET, CFP-Ran, YFP-importin-beta, homogeneous, primary screen | cell-free CFP-Ran/YFP-importin-beta FRET ratio | inhibition, % (test concentration not listed) | 1.1% of 300,000 active | AID 2216;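 active = more than half of the replicate wells show a fall in the fluorescence ratio signal beyond about 16%, limit read from the data, passing the limit was not always enough; inconclusive = exactly half of the replicate wells pass the set limit; inactive = fewer than half of replicates pass the limit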;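 note: 0% = DMSO wells and 100% = Ran loaded with GDP instead of GTP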
# Runt-SMMHC FRET: inhibitors of human RUNX1 Runt domain binding to CBFb-SMMHC; Q01196+Q13951; Cerulean-Runt/Venus-CBFb-SMMHC FRET ratio 530/480, 1 h; inhibition, % at 20 µM; 0.74% of 220,000 active; AID 1434;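 active = mean inhibition across duplicate retests at 20 µM reaching about 50%, limit read from the data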;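 note: 0% = DMSO wells and 100% = wells with excess untagged CBFb-SMMHC; inhibitors lower the FRET ratio by blocking Runt binding to CBFb-SMMHC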
# Runt-CBFb FRET: blocks binding of human RUNX1 Runt domain to CBFb | Cerulean-Runt/Venus-CBFb FRET ratio 530/480, 1 h | inhibition, % at 20 µM | 0.46% of 220,000 active | AID 1496;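 active = inhibition over about 50% at 20 µM in the single-dose screen, limit read from the data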;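 note: 0% = DMSO wells and 100% = excess unlabeled CBFb competitor control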
#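 Schedule: protein complex preformed 1 h, compound exposure 1 h, room temperature, dark; test system: Cerulean-labeled Runt domain protein; amount: 100 nM per protein; buffer or medium: Tris 50 mM pH 7.5, KCl, K2SO4, 0.01% BSA; read-out: loss of energy transfer signal; detection: FRET fluorescence; controls: 5 µM unlabeled CBFb as full-inhibition high control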
# Hck-Nef inh: human Hck-Nef kinase inhibition; P08631; Recombinant Hck-YEEI plus Nef, Z-Lyte FRET kinase assay; inhibition, % at 20 µM; 0.68% of 220,000 active;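 active = Hck-Nef kinase inhibition above about 50%, limit read from the data; inactive = inhibition below that limit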;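 note: 0% = DMSO with Hck plus Nef and 100% = Hck alone without Nef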
# Target sequence (P08631 whole entry, looked up): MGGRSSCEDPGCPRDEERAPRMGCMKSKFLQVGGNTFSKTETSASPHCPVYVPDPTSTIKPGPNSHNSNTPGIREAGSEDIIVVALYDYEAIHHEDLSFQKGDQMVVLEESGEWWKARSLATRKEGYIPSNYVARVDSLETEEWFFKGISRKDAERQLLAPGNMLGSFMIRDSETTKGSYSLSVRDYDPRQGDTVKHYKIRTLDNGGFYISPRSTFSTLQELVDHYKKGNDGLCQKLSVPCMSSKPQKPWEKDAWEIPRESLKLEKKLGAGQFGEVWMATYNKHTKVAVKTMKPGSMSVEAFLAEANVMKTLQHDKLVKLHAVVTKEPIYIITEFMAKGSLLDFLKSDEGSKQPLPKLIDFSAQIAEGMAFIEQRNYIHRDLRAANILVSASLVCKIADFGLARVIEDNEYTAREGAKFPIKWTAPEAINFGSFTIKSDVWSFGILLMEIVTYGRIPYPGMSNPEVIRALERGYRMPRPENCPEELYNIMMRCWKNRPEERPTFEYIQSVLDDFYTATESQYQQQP
# Tb hexokinase: T. brucei hexokinase 1 inhibition; recombinant TbHK1, G6PDH-coupled NADH A340; AID 1430; 0.11% of 220,000 active; inhibition, % at 10 µM;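 active = inhibition of 50% or more in the single-dose primary screen; inactive = inhibition below 50%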
# G6PDH counter: counter-screen for TbHK1 inhibitors: Leuconostoc G6PDH inhibition | shares compounds with Tb hexokinase | purified G6PDH, NADH absorbance, 1 h | inhibition, % at 10 µM | 7% of 210 active;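 active = at least 50% inhibition in the glucose-6-phosphate dehydrogenase coupled counterscreen; inconclusive = no clear call, values can overlap the other calls; inactive = inhibition below 50%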
# TbHK1 confirm: confirmation of Trypanosoma brucei hexokinase 1 inhibitors | shares compounds with Tb hexokinase | recombinant TbHK1, G6PDH-coupled NADH A340 absorbance | inhibition, % at 10 µM | 10% of 210 active | AID 2560;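 active = inhibition of at least 50% in both of the two screening runs; inconclusive = at least 50% in one run, below 50% in the other; inactive = inhibition below 50% in both runs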;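 note: 0% and 100% set by the maximum and minimum signal control wells on each plate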
# Runt-CBFb TRFRET: Runt-CBFb binding inhibition. shares compounds with Runt-CBFb FRET. TR-FRET RUNX1 Runt domain-CBFb binding. inhibition, % at 20 µM. 20% of 480 active. AID 1502; in the data active = inhibition above about 40%
# YIC FRET counter: counter-screen: alters YIC FRET probe signal | Purified YIC probe, intramolecular FRET ratio YFP/CFP | 40% of 1,000 active | IC50, µM | shares compounds with RanGTP-Imp inh | AID 435026;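 active = fitted half-maximal inhibitory concentration no more than tenfold above the top dose tested; inconclusive = flat fit with 30 to 70% activity, or poor fit; inactive = half-maximal concentration beyond tenfold above the top dose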
# Hck Nef conf: confirmation of Hck-Nef kinase inhibitors; shares compounds with Hck-Nef inh; Recombinant Hck-YEEI:Nef, Z-Lyte FRET kinase assay; calls only at 10 µM; 28% of 1,300 active; AID 463188;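 active = average inhibition of at least 50%, with Z-scores no higher than 3 in both the phospho-tyrosine peptide and fluorescence counterscreens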
# Starred values were filed as active, the others as inactive; u = inconclusive; x = not tested or not shown; + = active, no number. Rows were chosen to be rich in hits. Some 1.9% of all compounds tested hit in one or more screens of this group.
SMILES,RanGTP-Imp inh,Runt-SMMHC FRET,Runt-CBFb FRET,Hck-Nef inh,Tb hexokinase,Runt-CBFb TRFRET,others
COCCCn1c(N)c(C(=O)OCCOC)c2nc3ccccc3nc21,u,116*,81*,38,-17,25,
C[C@]12CC[C@@H]3c4ccc(O)c(O)c4CC[C@H]3[C@@H]1CC[C@@H]2O,u,66*,54*,x,x,52*,
CC1C(C)N1CC(O)Cn1ccnc1[N+](=O)[O-] (stereo not drawn),-4,2,4,-6,-19,x,
O=C(NCCO)c1nsnc1NCCCl,-1,-7,56*,10,-14,25,
O=S1(=O)CC2(N3CCOCC3)CCCCCCC21 (stereo not drawn),u,1,80*,0,0,-10,
O=C(Cn1nc(-c2ccccc2)ccc1=O)N1CCC2(CC1)OCCO2,-2,-8,x,-5,0,x,
Cc1cccc(C)c1OC(=O)Cc1ccccc1,0,1,-1,27,-1,x,
COC(=O)c1c(C)n(Cc2ccco2)c2ccc(O)cc12,-4,0,3,3,-7,x,
COCCOC(=O)c1c(N)n(Cc2ccc(OC)cc2)c2nc3ccccc3nc12,9,105*,52*,22,-24,31,
CCOC(=O)c1c(N)n(CCCOC(=O)c2ccco2)c2nc3ccccc3nc12,23*,116*,72*,30,-10,23,YIC FRET counter=24*
CC1OC(NCCc2ccccc2)C(O)C(O)C1O (stereo not drawn),8,-1,0,0,-1,x,
O=c1[nH]c(=O)n(-c2cccc3ccccc23)c(O)c1/C=N/N1CCCCCC1,22*,0,0,14,-16,x,YIC FRET counter=>50
Cc1cc(OC(C)C(=O)NCC2CCC(C(=O)O)CC2)c2c3c(c(=O)oc2c1)CCC3 (stereo not drawn),-5,x,x,x,x,x,
COC(=O)C1=C(c2cc3ccccc3o2)C[C@@H]2CC[C@H]1N2C(=O)N1CCOCC1,2,x,x,x,x,x,
Cc1c(OC(=O)N(C)C)ccc2c1O/C(=C\c1ccco1)C2=O,30*,x,x,x,x,x,YIC FRET counter=12*
CN1CCN(/N=C/c2c(O)n(C)c(=O)n(C)c2=O)CC1,2,x,x,14,-5,x,
CN1C(=O)c2ccccc2NC(=O)C1Cc1ccccc1 (stereo not drawn),-3,-6,0,3,-10,x,
Cc1ccc(-n2c(O)c(/C=N/N3CCCCCC3)c(=O)[nH]c2=O)cc1C,22*,2,2,-7,-11,x,YIC FRET counter=>50
COc1ccc(CCNCc2ccccc2)cc1,3,x,x,x,x,x,
Cc1sc2nc(COC(=O)Cc3ccccc3)[nH]c(=O)c2c1C,20*,-2,-3,1,5,x,YIC FRET counter=>50
CCCNC(=O)c1c(N)n(Cc2ccco2)c2nc3ccccc3nc12,93*,59*,52*,29,-14,23,
CCOC(=O)c1c(C)n(CCOC)c2ccc(O)cc12,-1,0,0,2,5,x,
COc1ccc(O)c(CN2CCCC(C(=O)c3ccccc3SC)C2)c1 (stereo not drawn),u,-5,4,11,6,x,
O=c1[nH]c(=O)n(-c2cccc3ccccc23)c(O)c1/C=N/N1CCCCC1,4,5,-1,24,-6,x,
CC1CCC2C(C)C(=O)OC3OC4(C)CCC1C32OO4 (stereo not drawn),-1,x,x,x,x,x,
Cn1c(O)c(/C=N/N2CCCCC2)c(=O)[nH]c1=O,5,4,-1,0,-8,x,
O=c1c2ccccc2[se]n1-c1ccccc1,-3,39,-3,102*,91*,x,G6PDH counter=2;TbHK1 confirm=90*;Hck Nef conf=+
